Tests used:
[1] = clinical; cited from earlier work
[2] = system: breast cancer resistance protein (Bcrp/Abcg2); conditions: on the BBB; cited from earlier work
[3] = Plasma protein binding by rapid equilibrium dialysis; format: in vitro ADME; conditions: BALB/c, mouse
How it was run: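 Rapid equilibrium dialysis: freshly spiked BALB/c mouse plasma against PBS, 37 °C for 24 h. Test compound at 300–100,000 ng/mL with <0.1% final organic solvent, triplicate. Fraction unbound in plasma determined from chamber concentrations.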

[4] = system: P-glycoprotein (P-gp/Mdr1); conditions: on the BBB; cited from earlier work
[5] = Dose linearity study: single IV dose PK, noncompartmental analysis; format: in vivo, female BALB/c mice; conditions: for β, slope of Ln(AUC0-∞) versus Ln(dose): 2–60 mg/kg IV, power model; for AUC(0-inf) / Cmax / Tmax / Vd / half-life / AUC(0-t) / clearance: female, BALB/c, mouse, iv; for AUC(0-inf) / Cmax / Tmax / Vd / half-life / AUC(0-t) / clearance / AUC0-t/dose / AUC0-∞ /dose / AUC0–360/dose / AUCextrap / Cmax/dose / Tlast: plasma; for clearance: CL; for AUC extrapolated beyond 24 h in tissues: tissues with a quantifiable 24 h sample; for 0–24 h feces / 0–24 h urine: unchanged drug
How it was run: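 Single ~30 s tail-vein bolus of test compound in 12% captisol (pH 4, acetic acid), 2.0, 6.0, 20 or 60 mg/kg, female BALB/c mice 5–7 weeks old, N=3 per time point. Plasma and tissues taken 5–1,440 min; pooled 24 h urine/feces from metabolic cages. LC-MS/MS with [D7] internal standard. NCA, Bailer AUC. Dose linearity via slope of Ln AUC0-∞ versus Ln dose against β=1.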

CNCc1ccc(-c2cc(-c3nc(-c4ccc(S(=O)(=O)C(C)C)cc4)cnc3N)on2)cc1 [berzosertib]
dose up to which plasma PK is dose-proportionate [1]: up to 240 mg/m^2
efflux transporter substrate [2]: substrate
fraction unbound at 24 h, 300 ng/mL [3]: 0.028
fraction unbound at 24 h, 100000 ng/mL [3]: 0.0427
efflux transporter substrate [4]: substrate
β, slope of Ln(AUC0-∞) versus Ln(dose) ([5]; Brain): 1.17 (95% CI: 0.786 – 1.56)
β, slope of Ln(AUC0-∞) versus Ln(dose) ([5]; Kidney): 1.35 (95% CI: 0.960 – 1.73)
β, slope of Ln(AUC0-∞) versus Ln(dose) ([5]; Lung): 1.30 (95% CI: 0.804 – 1.79)
unchanged drug recovered in feces ([5]; across all groups (2–60 mg/kg IV), 0–24 h): < 4%
increase in volume of distribution (Vd) ([5]; between 2 and 60 mg/kg IV): more than 3 fold
AUC(0-inf) ([5]; 2 mg/kg): 867 ng·h/mL
Cmax ([5]; 2 mg/kg): 1480 ng/mL
Tmax ([5]; 2 mg/kg): 5 min
Vd ([5]; 2 mg/kg): 8.49 L/kg
half-life ([5]; 2 mg/kg): 2.55 h
AUC(0-t) ([5]; 2 mg/kg, AUC0-t, 2.0 mg/kg IV): 765 ng·h/mL
AUC(0-t) ([5]; 2 mg/kg, AUC0–360, plasma, 2.0 mg/kg IV): 765 ng·h/mL
AUC(0-inf) ([5]; 6 mg/kg): 2450 ng·h/mL
Cmax ([5]; 6 mg/kg): 3470 ng/mL
Tmax ([5]; 6 mg/kg): 5 min
Vd ([5]; 6 mg/kg): 9.63 L/kg
half-life ([5]; 6 mg/kg): 2.73 h
AUC(0-t) ([5]; 6 mg/kg, AUC0-t, 6.0 mg/kg IV): 2100 ng·h/mL
AUC(0-t) ([5]; 6 mg/kg, AUC0–360, plasma, 6.0 mg/kg IV): 2100 ng·h/mL
AUC(0-inf) ([5]; 20 mg/kg): 10200 ng·h/mL
Cmax ([5]; 20 mg/kg): 10200 ng/mL
Tmax ([5]; 20 mg/kg): 5 min
Vd ([5]; 20 mg/kg): 11.9 L/kg
half-life ([5]; 20 mg/kg): 4.22 h
AUC(0-t) ([5]; 20 mg/kg, AUC0-t, 20 mg/kg IV): 10100 ng·h/mL
AUC(0-t) ([5]; 20 mg/kg, AUC0–360, plasma, 20 mg/kg IV): 7070 ng·h/mL
clearance ([5]; 20 mg/kg, calculated using AUC0-∞, 20 mg/kg IV): 32.6 mL/min/kg
clearance ([5]; 20 mg/kg, calculated using AUC0–360, 20 mg/kg IV): 47.2 mL/min/kg
AUC(0-inf) ([5]; 60 mg/kg): 35400 ng·h/mL
Cmax ([5]; 60 mg/kg): 21200 ng/mL
Tmax ([5]; 60 mg/kg): 5 min
Vd ([5]; 60 mg/kg): 25.6 L/kg
half-life ([5]; 60 mg/kg): 10.5 h
AUC(0-t) ([5]; 60 mg/kg, AUC0-t, 60 mg/kg IV): 29400 ng·h/mL
AUC(0-t) ([5]; 60 mg/kg, AUC0–360, plasma, 60 mg/kg IV): 15500 ng·h/mL
AUC0-t/dose ([5]; 2.0 mg/kg IV): 23.0
AUC0-∞ /dose ([5]; 2.0 mg/kg IV): 26.0
AUC0–360/dose ([5]; 2.0 mg/kg IV): 23.0
AUCextrap ([5]; 2.0 mg/kg IV): 11.7%
Cmax/dose ([5]; 2.0 mg/kg IV): 0.738
Tlast ([5]; 2.0 mg/kg IV): 360 min
AUC0-t/dose ([5]; 6.0 mg/kg IV): 21.1
AUC0-∞ /dose ([5]; 6.0 mg/kg IV): 24.6
AUC0–360/dose ([5]; 6.0 mg/kg IV): 21.1
AUCextrap ([5]; 6.0 mg/kg IV): 14.2%
Cmax/dose ([5]; 6.0 mg/kg IV): 0.578
Tlast ([5]; 6.0 mg/kg IV): 360 min
AUC0-t/dose ([5]; 20 mg/kg IV): 30.3
AUC0-∞ /dose ([5]; 20 mg/kg IV): 30.7
AUC0–360/dose ([5]; 20 mg/kg IV): 21.2
AUCextrap ([5]; 20 mg/kg IV): 1.39%
Cmax/dose ([5]; 20 mg/kg IV): 0.512
AUC0-t/dose ([5]; 60 mg/kg IV): 29.4
AUC0-∞ /dose ([5]; 60 mg/kg IV): 35.4
AUC0–360/dose ([5]; 60 mg/kg IV): 15.5
AUCextrap ([5]; 60 mg/kg IV): 17.0%
Cmax/dose ([5]; 60 mg/kg IV): 0.353
AUC extrapolated beyond 24 h in tissues ([5]; 60 mg/kg): > 20%
AUC extrapolated beyond 24 h in tissues ([5]; 2, 6 and 20 mg/kg groups): < 3%
0–24 h feces ([5]; 2.0 mg/kg IV): 1.78 % dose
0–24 h urine ([5]; 2.0 mg/kg IV): 40.6 % dose
0–24 h feces ([5]; 6.0 mg/kg IV): 3.41 % dose
0–24 h urine ([5]; 6.0 mg/kg IV): 49.2 % dose
0–24 h feces ([5]; 20 mg/kg IV): 1.48 % dose
0–24 h urine ([5]; 20 mg/kg IV): 55.8 % dose
0–24 h feces ([5]; 60 mg/kg IV): 2.02 % dose
0–24 h urine ([5]; 60 mg/kg IV, 60 mg/kg): 28 % dose
